The results in this text go back to ChEMBL document CHEMBL1765085, “Cytotoxic and apoptosis-inducing activities of triterpene acids from Poria cocos” (J Nat Prod, 2011).

Usually IC50 stands for the concentration needed to halve the response being measured.

System in one experiment: not listed separately
In words: Cytotoxicity in human AZ-521 cells assessed as cell viability after 48 hrs by MTT assay. The class given is functional, cell-based. As to conditions: AZ-521, 48 h.
Consider `C=C(CC[C@@H](CO)[C@H]1CC[C@@]2(C)C3=CC[C@H]4C(C)(C)[C@@H](O)CC[C@]4(C)C3=CC[C@]12C)C(C)C`, for which the IC50 turned out to be 12.5 µM.
Take `C=C(CC[C@@H](C(=O)OC)[C@H]1CC[C@@]2(C)C3=CC[C@H]4C(C)(C)C(=O)CC[C@]4(C)C3=CC[C@]12C)C(C)C`: the IC50 was found to be 53.4 µM.
On to `C=C(CC[C@@H](C(=O)O)[C@H]1CC[C@@]2(C)C3=CC[C@@H](C(=C)C)[C@](C)(CCC(=O)O)C3=CC[C@]12C)C(C)C` [PORICOIC ACID C], for which the IC50 worked out at 45.9 µM.
On the same count and under the same terms, with `C=C(C)[C@@H]1CCC2=C(CC[C@]3(C)[C@@H]([C@H](CO)CCC=C(C)C)[C@H](O)C[C@@]23C)[C@@]1(C)CCCO` [PORICOTRIOL G] the figure was 13.4 µM; with `C=C(C)[C@@H]1CCC2=C(CC[C@]3(C)[C@@H]([C@@H](CCC=C(C)C)C(=O)O)[C@H](O)C[C@@]23C)[C@@]1(C)CCC(=O)O` [PORICOIC ACID G], greater than 100 µM.

For a further experiment, the system named is DU-145. In words: Cytotoxicity in human DU145 cells assessed as cell viability after 48 hrs by MTT assay. It counts as functional, cell-based. The note with it: DU-145, 48 h. The essentials: (§1)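 Growth conditions: RPMI 1640 for HL60, CRL1579, NIH:OVCAR-3, SK-BR-3, DU145 and PANC-1; D-MEM for A549; MEM for WI-38; all with 10% FBS and antibiotics, 37 °C, 5% CO2. Seeded at 3 × 10^3 cells/well (OVCAR-3 1 × 10^4), then treated 48 h with 10^-4 to 10^-6 M. MTT for 3 h, formazan dissolved in 0.04 M HCl/2-propanol, A570/630. IC50 (50% growth inhibition) from triplicates.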
(In general: Tetrazolium dyes change colour on reduction, which living cells bring about.)
`C=C(CC[C@@H](CO)[C@H]1CC[C@@]2(C)C3=CC[C@H]4C(C)(C)[C@@H](O)CC[C@]4(C)C3=CC[C@]12C)C(C)C`: the IC50 is greater than 100 µM.
As to `C=C(CC[C@@H](C(=O)OC)[C@H]1CC[C@@]2(C)C3=CC[C@H]4C(C)(C)C(=O)CC[C@]4(C)C3=CC[C@]12C)C(C)C`, the IC50 was greater than 100 µM.
Regarding `C=C(CC[C@@H](C(=O)O)[C@H]1CC[C@@]2(C)C3=CC[C@@H](C(=C)C)[C@](C)(CCC(=O)O)C3=CC[C@]12C)C(C)C` [PORICOIC ACID C], the IC50 turned out to be 14.5 µM.
As for `C=C(C)[C@@H]1CCC2=C(CC[C@]3(C)[C@@H]([C@H](CO)CCC=C(C)C)[C@H](O)C[C@@]23C)[C@@]1(C)CCCO` [PORICOTRIOL G], the concentration for half-maximal inhibition (IC50) is greater than 100 µM.
Consider `C=C(C)[C@@H]1CCC2=C(CC[C@]3(C)[C@@H]([C@@H](CCC=C(C)C)C(=O)O)[C@H](O)C[C@@]23C)[C@@]1(C)CCC(=O)O` [PORICOIC ACID G], for which the IC50 was greater than 100 µM.

In a further experiment the test system is PANC-1. In words: Cytotoxicity in human PANC1 cells assessed as cell viability after 48 hrs by MTT assay. The class given is functional, cell-based. As to conditions: PANC-1, 48 h. The essentials:
as §1
Take `C=C(CC[C@@H](CO)[C@H]1CC[C@@]2(C)C3=CC[C@H]4C(C)(C)[C@@H](O)CC[C@]4(C)C3=CC[C@]12C)C(C)C`: the IC50 was found to be 22.6 µM.
`C=C(CC[C@@H](C(=O)OC)[C@H]1CC[C@@]2(C)C3=CC[C@H]4C(C)(C)C(=O)CC[C@]4(C)C3=CC[C@]12C)C(C)C`: the IC50 was greater than 100 µM.
As to `C=C(CC[C@@H](C(=O)O)[C@H]1CC[C@@]2(C)C3=CC[C@@H](C(=C)C)[C@](C)(CCC(=O)O)C3=CC[C@]12C)C(C)C` [PORICOIC ACID C], the IC50 was 68.9 µM.
In the case of `C=C(C)[C@@H]1CCC2=C(CC[C@]3(C)[C@@H]([C@H](CO)CCC=C(C)C)[C@H](O)C[C@@]23C)[C@@]1(C)CCCO` [PORICOTRIOL G], the 50% inhibitory concentration (IC50) came to 17.9 µM.
`C=C(C)[C@@H]1CCC2=C(CC[C@]3(C)[C@@H]([C@@H](CCC=C(C)C)C(=O)O)[C@H](O)C[C@@]23C)[C@@]1(C)CCC(=O)O` [PORICOIC ACID G]: the IC50 is greater than 100 µM.

Another experiment relates to HL-60. In words: Cytotoxicity in human HL60 cells assessed as cell viability after 48 hrs by MTT assay. As to conditions: HL-60, 48 h. It counts as functional, cell-based. The essentials:
as §1
Take `C=C(CC[C@@H](CO)[C@H]1CC[C@@]2(C)C3=CC[C@H]4C(C)(C)[C@@H](O)CC[C@]4(C)C3=CC[C@]12C)C(C)C`: the half-maximal inhibitory concentration (IC50) turned out to be 6.7 µM.
Consider `C=C(CC[C@@H](C(=O)OC)[C@H]1CC[C@@]2(C)C3=CC[C@H]4C(C)(C)C(=O)CC[C@]4(C)C3=CC[C@]12C)C(C)C`, for which the IC50 came to 23.5 µM.
For `C=C(CC[C@@H](C(=O)O)[C@H]1CC[C@@]2(C)C3=CC[C@@H](C(=C)C)[C@](C)(CCC(=O)O)C3=CC[C@]12C)C(C)C` [PORICOIC ACID C], the IC50 came to 25.9 µM.
Still for that read-out and setting: under `C=C(C)[C@@H]1CCC2=C(CC[C@]3(C)[C@@H]([C@H](CO)CCC=C(C)C)[C@H](O)C[C@@]23C)[C@@]1(C)CCCO` [PORICOTRIOL G] stands 7.5 µM.

The next experiment relates to A549. In words: Cytotoxicity in human A549 cells assessed as cell viability after 48 hrs by MTT assay. It counts as functional, cell-based. As to conditions: A549, 48 h. The essentials: as §1
As to `C=C(CC[C@@H](CO)[C@H]1CC[C@@]2(C)C3=CC[C@H]4C(C)(C)[C@@H](O)CC[C@]4(C)C3=CC[C@]12C)C(C)C`, the concentration for half-maximal inhibition (IC50) turned out to be 4 µM.
The same measure, in the same setting: with `C=C(CC[C@@H](C(=O)OC)[C@H]1CC[C@@]2(C)C3=CC[C@H]4C(C)(C)C(=O)CC[C@]4(C)C3=CC[C@]12C)C(C)C` the figure was 96.5 µM.
Turning to `C=C(CC[C@@H](C(=O)O)[C@H]1CC[C@@]2(C)C3=CC[C@@H](C(=C)C)[C@](C)(CCC(=O)O)C3=CC[C@]12C)C(C)C` [PORICOIC ACID C], the IC50 worked out at 27 µM.
For the compound `C=C(C)[C@@H]1CCC2=C(CC[C@]3(C)[C@@H]([C@H](CO)CCC=C(C)C)[C@H](O)C[C@@]23C)[C@@]1(C)CCCO` [PORICOTRIOL G], the IC50 is 11 µM.
On the same count and under the same terms, under `C=C(C)[C@@H]1CCC2=C(CC[C@]3(C)[C@@H]([C@@H](CCC=C(C)C)C(=O)O)[C@H](O)C[C@@]23C)[C@@]1(C)CCC(=O)O` [PORICOIC ACID G] stands greater than 100 µM.

Another experiment has as its system OVCAR-3. In words: Cytotoxicity in human OVCAR3 cells assessed as cell viability after 48 hrs by MTT assay. It counts as functional, cell-based. The note with it: OVCAR-3, 48 h. The essentials:
as §1
As to `C=C(CC[C@@H](CO)[C@H]1CC[C@@]2(C)C3=CC[C@H]4C(C)(C)[C@@H](O)CC[C@]4(C)C3=CC[C@]12C)C(C)C`, the IC50 turned out to be 6.4 µM.
On to `C=C(CC[C@@H](C(=O)OC)[C@H]1CC[C@@]2(C)C3=CC[C@H]4C(C)(C)C(=O)CC[C@]4(C)C3=CC[C@]12C)C(C)C`, for which the half-maximal inhibitory concentration (IC50) is greater than 100 µM.
For the compound `C=C(CC[C@@H](C(=O)O)[C@H]1CC[C@@]2(C)C3=CC[C@@H](C(=C)C)[C@](C)(CCC(=O)O)C3=CC[C@]12C)C(C)C` [PORICOIC ACID C], the half-inhibitory concentration (IC50) was found to be 53.1 µM.
For the compound `C=C(C)[C@@H]1CCC2=C(CC[C@]3(C)[C@@H]([C@H](CO)CCC=C(C)C)[C@H](O)C[C@@]23C)[C@@]1(C)CCCO` [PORICOTRIOL G], the 50% inhibitory concentration (IC50) worked out at 43.5 µM.
Same read-out and setting: with `C=C(C)[C@@H]1CCC2=C(CC[C@]3(C)[C@@H]([C@@H](CCC=C(C)C)C(=O)O)[C@H](O)C[C@@]23C)[C@@]1(C)CCC(=O)O` [PORICOIC ACID G] the figure was greater than 100 µM.

System in the next experiment: not listed separately
In words: Cytotoxicity in human CRL1579 cells assessed as cell viability after 48 hrs by MTT assay. The class given is functional, cell-based.
Conditions: not given
The essentials: as §1
For `C=C(CC[C@@H](CO)[C@H]1CC[C@@]2(C)C3=CC[C@H]4C(C)(C)[C@@H](O)CC[C@]4(C)C3=CC[C@]12C)C(C)C`, the IC50 stood at 2.8 µM.
In the case of `C=C(CC[C@@H](C(=O)OC)[C@H]1CC[C@@]2(C)C3=CC[C@H]4C(C)(C)C(=O)CC[C@]4(C)C3=CC[C@]12C)C(C)C`, the IC50 worked out at 20.9 µM.
Turning to `C=C(CC[C@@H](C(=O)O)[C@H]1CC[C@@]2(C)C3=CC[C@@H](C(=C)C)[C@](C)(CCC(=O)O)C3=CC[C@]12C)C(C)C` [PORICOIC ACID C], the IC50 is greater than 100 µM.
In the case of `C=C(C)[C@@H]1CCC2=C(CC[C@]3(C)[C@@H]([C@H](CO)CCC=C(C)C)[C@H](O)C[C@@]23C)[C@@]1(C)CCCO` [PORICOTRIOL G], the IC50 amounted to 11.6 µM.

The subject of a further experiment is SK-BR-3. In words: Cytotoxicity in human SK-BR-3 cells assessed as cell viability after 48 hrs by MTT assay. The note with it: SK-BR-3, 48 h. It counts as functional, cell-based. The essentials:
as §1
For `C=C(CC[C@@H](CO)[C@H]1CC[C@@]2(C)C3=CC[C@H]4C(C)(C)[C@@H](O)CC[C@]4(C)C3=CC[C@]12C)C(C)C`, the IC50 came out at 11.7 µM.
Regarding `C=C(CC[C@@H](C(=O)OC)[C@H]1CC[C@@]2(C)C3=CC[C@H]4C(C)(C)C(=O)CC[C@]4(C)C3=CC[C@]12C)C(C)C`, the IC50 worked out at 27.5 µM.
For `C=C(CC[C@@H](C(=O)O)[C@H]1CC[C@@]2(C)C3=CC[C@@H](C(=C)C)[C@](C)(CCC(=O)O)C3=CC[C@]12C)C(C)C` [PORICOIC ACID C], the 50% inhibitory concentration (IC50) worked out at 23.9 µM.
Take `C=C(C)[C@@H]1CCC2=C(CC[C@]3(C)[C@@H]([C@H](CO)CCC=C(C)C)[C@H](O)C[C@@]23C)[C@@]1(C)CCCO` [PORICOTRIOL G]: the IC50 stood at 13 µM.
On the same count and under the same terms, under `C=C(C)[C@@H]1CCC2=C(CC[C@]3(C)[C@@H]([C@@H](CCC=C(C)C)C(=O)O)[C@H](O)C[C@@]23C)[C@@]1(C)CCC(=O)O` [PORICOIC ACID G] stands greater than 100 µM.
